ChEMBL document CHEMBL1212869, “Anti-HIV and antiplasmodial activity of original flavonoid derivatives” (Bioorg Med Chem, 2010)

Key:
THP-1 = assay: Cytotoxicity against human THP1 cells using propidium iodide staining after 72 hrs by flow cytometry; format: cell-based; conditions: THP-1, 72 h
Plasmodium falciparum = assay: Antiplasmodial activity against chloroquine-resistant Plasmodium falciparum W2 infected in human A+ erythrocytes assessed as inhibition of parasite proliferation after 48 hrs; format: functional, organism-based; conditions: W2, 48 h
Procedure, shortened: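 W2 parasites were cultured in RPMI 1640 with 25 mM HEPES, 25 mM NaHCO3 and 10% A+ human serum at 2.5% hematocrit, at 37 °C under 10% O2/6% CO2/84% N2. After 48 h exposure without medium change, cells were stained with hydroethidine (0.05 mg/mL in PBS, 20 min, dark, 37 °C). Parasitaemia was read by flow cytometry. IC50 came from three independent experiments.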

[1] = Selectivity index, ratio of IC50 for human THP1 cells to IC50 for chloroquine-resistant Plasmodium falciparum W2; format: toxicity, cell-based, THP-1; conditions: read-out: Selectivity Index
[2] = Cytotoxicity against human MT4 cells after 4 days by MTT assay; format: cell-based
Procedure, shortened: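 Uninfected MT-4 cells were run in parallel with the antiviral test under the same conditions: 10⁵ cells/mL, serial compound dilutions from DMSO stocks, 4 days at 37 °C. Viability was read by MTT. CC50 is the concentration that lowers viability of uninfected cells by 50%.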

[3] = tested on: Human immunodeficiency virus 1; assay: Antiviral activity against HIV1 3B infected in human MT4 cells assessed as inhibition of virus-induced cytopathic effect after 4 days by MTT assay; format: functional, organism-based; conditions: Human immunodeficiency virus 1, 3B, MT4, 96 h
[4] = tested on: Human immunodeficiency virus 2; assay: Antiviral activity against HIV2 ROD infected in human MT4 cells assessed as inhibition of virus-induced cytopathic effect after 4 days by MTT assay; format: functional, organism-based; conditions: Human immunodeficiency virus 2, ISOLATE ROD, MT4, 96 h
[5] = Selectivity index, ratio of CC50 for human MT4 cells to IC50 for HIV2 ROD; format: functional
Procedure, shortened: (§1)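 Selectivity index was calculated as the MT-4 CC50 from uninfected cells divided by the IC50 against HIV-1 IIIB or HIV-2 ROD. Both values came from the 4-day MTT cytopathic-effect assays.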

[6] = Selectivity index, ratio of CC50 for human MT4 cells to IC50 for HIV1 3B; format: functional; procedure, shortened: as §1

Row | Structure (SMILES) | IC50 (THP-1) [µM] | IC50 (Plasmodium falciparum) [µM] | selectivity ratio [1] | CC50 at 96 h [2] [µM] | IC50 [3] [µM] | IC50 [4] [µM] | Selectivity Index [5] | Selectivity Index [6]
1 | COc1c(-c2ccc(C(F)(F)F)cc2)oc2ccc(NC(C)=O)cc2c1=O | > 125 | 39 | > 3.2 | 332 | 332 | 332 | – | –
2 | COc1c(-c2ccccc2)oc2ccc(NC(C)=O)cc2c1=O | > 125 | 18 | > 6.9 | 200 | 200 | 200 | – | –
3 | COc1ccccc1-c1oc2ccc(NC(C)=O)cc2c(=O)c1OC | 108 | 16 | 6.7 | 154 | 154 | 154 | – | –
4 | COc1ccc(-c2oc3ccc(NC(C)=O)cc3c(=O)c2OC)cc1 | > 50 | 21 | > 2.4 | 369 | 369 | 369 | – | –
5 | COc1c(-c2ccccc2F)oc2ccc(NC(C)=O)cc2c1=O | > 125 | 15 | > 8.3 | 180 | 180 | 180 | – | –
6 | COc1c(-c2cccc(F)c2)oc2ccc(NC(C)=O)cc2c1=O | > 125 | 49 | > 2.6 | 210 | 210 | 210 | – | –
7 | COc1c(-c2ccc(F)cc2)oc2ccc(NC(C)=O)cc2c1=O | > 125 | 23 | > 5.4 | 317 | 317 | 317 | – | –
8 | COc1c(-c2cccc(C(F)(F)F)c2)oc2ccc(NC(C)=O)cc2c1=O | 52 | 19 | 2.7 | 201 | 201 | 201 | – | –
9 | COc1c(-c2ccccc2)oc2ccc(N)cc2c1=O | 74 | 20 | 3.7 | 126 | 126 | 126 | – | –
10 | COc1ccccc1-c1oc2ccc(N)cc2c(=O)c1OC | 116 | 7.7 | 15.1 | 229 | 229 | 229 | – | –
11 | COc1cccc(-c2oc3ccc(N)cc3c(=O)c2OC)c1 | 37 | 13 | 2.8 | 251 | 251 | 251 | – | –
12 | COc1ccc(-c2oc3ccc(N)cc3c(=O)c2OC)cc1 | 21 | > 21 | – | 200 | 200 | 58.2 | 3.4 | –
13 | COc1c(-c2ccccc2F)oc2ccc(N)cc2c1=O | > 125 | 23 | > 5.4 | 234 | 44.7 | 234 | – | 5.2
14 | COc1c(-c2cccc(F)c2)oc2ccc(N)cc2c1=O | 34 | > 34 | – | 112 | 112 | 60.7 | 1.9 | –
15 | COc1c(-c2ccc(F)cc2)oc2ccc(N)cc2c1=O | 36 | 33 | 1.1 | 141 | 141 | 141 | – | –
16 | COc1c(-c2cccc(C(F)(F)F)c2)oc2ccc(N)cc2c1=O | 33 | > 33 | – | 73.1 | 50.4 | 57.6 | 1.3 | 1.5

Row | Structure (SMILES) | IC50 (THP-1) [µM] | IC50 (Plasmodium falciparum) [µM] | selectivity ratio [1] | CC50 at 96 h [2] [µM] | IC50 [3] [µM] | IC50 [4] [µM] | Selectivity Index [5] | Selectivity Index [6]
17 | COc1c(-c2ccc(C(F)(F)F)cc2)oc2ccc(N)cc2c1=O | – | 26 | – | 290 | 290 | 47.7 | 6.1 | –
18 | CC(=O)Nc1ccc(O)c(C(=O)/C=C/c2cccc(F)c2)c1 | 78.6 | 15.7 | 5 | 30.1 | 30.1 | 30.1 | – | –
19 | CC(=O)Nc1ccc(O)c(C(=O)/C=C/c2ccc(F)cc2)c1 | 68.8 | 16.9 | 4.1 | 41.1 | 41.1 | 41.1 | – | –
20 | CC(=O)Nc1ccc(O)c(C(=O)/C=C/c2ccc(C(F)(F)F)cc2)c1 | 15.5 | 11.6 | 1.3 | 21.1 | 21.1 | 21.1 | – | –
21 | CC(=O)Nc1ccc2oc(-c3ccccc3F)cc(=O)c2c1 | > 125 | 40 | > 3.1 | 205 | 205 | 205 | – | –
22 | CC(=O)Nc1ccc2oc(-c3cccc(F)c3)cc(=O)c2c1 | > 125 | 50 | > 2.5 | 240 | 240 | 240 | – | –
23 | COc1ccccc1-c1cc(=O)c2cc(N)ccc2o1 | 74 | 50 | 1.5 | 198 | 88 | 198 | – | 2.3
24 | COc1cccc(-c2cc(=O)c3cc(N)ccc3o2)c1 | > 125 | 31 | > 4 | 247 | 247 | 247 | – | –
25 | COc1ccc(-c2cc(=O)c3cc(N)ccc3o2)cc1 | 124 | 35 | 3.5 | 240 | 240 | 240 | – | –
26 | Nc1ccc2oc(-c3cccc(F)c3)cc(=O)c2c1 | > 125 | > 50 | – | 269 | 61.1 | 58.4 | 4.6 | 4.4
27 | COc1ccccc1-c1oc2ccc(NC(C)=O)cc2c(=O)c1O | > 125 | 50 | > 2.5 | 385 | 385 | 385 | – | –
28 | COc1ccccc1-c1oc2ccc(N)cc2c(=O)c1O | 102 | 46 | 2.2 | 222 | 222 | 222 | – | –
29 | O=c1[nH]cnc2c1ncn2[C@H]1CC[C@@H](CO)O1 [DIDANOSINE] | – | – | – | > 529 | – | – | >195 | >98
30 | Cc1ccnc2c1NC(=O)c1cccnc1N2C1CC1 [NEVIRAPINE] | – | – | – | – | 0.03 | 15 | 46 | –
31 | Cc1cn([C@H]2C[C@H](N=[N+]=[N-])[C@@H](CO)O2)c(=O)[nH]c1=O [ZIDOVUDINE] | – | – | – | 93.5 | 0.005 | – | – | >17990
